Consider one compound from ChEMBL document CHEMBL4033789, “Discovery of a New Four-Leaf Clover-Like Ligand as a Potent c-MYC Transcription Inhibitor Specifically Targeting the Promoter G-Quadruplex” (J Med Chem, 2018).

The subject of data set [1] is SiHa. As to the kind of experiment: Induction of apoptosis in human SiHa cells assessed as upregulation of cleaved PARP protein levels at 1.25 to 5 uM after 24 hrs by Western blot analysis relative to control. It is filed as functional, cell-based. A digest of the protocol:
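SiHa cells (2.0×10^5 per well) treated 24 h, lysed at 4 °C for 30 min, supernatant cleared at 15,000 rpm; protein measured by BCA, 30 µg resolved on 10% SDS-PAGE, transferred to nitrocellulose, blocked in 5% milk/TBS-Tween 1 h, primary antibodies overnight at 4 °C, HRP secondaries 2 h at room temperature.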

Data set [2] in a line: Binding affinity to 1 uM C-KIT1 promoter G-quadruplex DNA (unknown origin) at 1 uM after 1 min by fluorescence spectroscopic analysis. It is filed as ADME. The method in brief: (§1)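 Fluorescence emission spectra of 1 µM compound mixed with 1 µM pre-annealed oligonucleotide (G-quadruplexes folded in 100 mM KCl by heating to 95 °C for 5 min, slow cooling), in Tris-HCl buffer.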

The species entered for data set [3] is Homo sapiens. The data set can be described thus: Stabilization of c-Myc G-quadruplex DNA in human SiHa cells assessed as decrease in c-Myc protein expression at 1.25 to 5 uM after 24 hrs by Western blot method. It is filed as cell-based. The method in brief:
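SiHa cells (2.0×10^5) exposed 24 h, lysed at 4 °C; 30 µg protein per lane on 10% SDS-PAGE, transferred to nitrocellulose, milk-blocked, primary antibody overnight at 4 °C, HRP secondary 2 h at room temperature.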
A general note: Immunoblotting shows a protein as a band on a membrane.

Data set [4] concerns SiHa. The data set can be described thus: Antitumor activity against human SiHa cells xenografted in nude BALB/c mouse assessed as tumor growth inhibition at 5 mg,kg, ip administered every other day for 24 days. It is filed as functional. The method in brief: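 BALB/c nude mice (5 weeks old) given 1×10^7 SiHa cells subcutaneously in right flank; at ~50 mm3 tumor volume, randomized (10 per group) and dosed intraperitoneally every other day for 24 days; controls got equal-volume saline. Caliper volume as 1/2 × length × width2; tumors weighed at end; inhibition rate = (1 − mean treated tumor weight/mean control tumor weight) × 100%.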
(In xenograft studies the graft and the host belong to different species.)

Data set [5] has as its system BJ. The data set can be described thus: Antiproliferative activity against human BJ cells assessed as reduction in colony formation at 0.5 uM measured on day 8 by crystal violet-staining based assay. It is filed as cell-based. The method in brief:
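Cells seeded at 300 per well in six-well plates, exposed to compound at 37 °C, 5% CO2, with drug-containing medium replaced every 2 days; after 8 days of culture, colonies fixed with methanol and stained with crystal violet.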

The species entered for data set [6] is Homo sapiens. As to the kind of experiment: Stabilization of c-Myc promoter G-quadruplex DNA in human Raji cells assessed as downregulation of exon 2 transcriptional level after 6 hrs by RT-PCR analysis. It is filed as cell-based. The method in brief:
(§2)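 RAJI and CA46 cells treated 6 h over a concentration range; total RNA reverse-transcribed (oligo dT18, M-MLV, 42 °C 1 h then 85 °C 5 min); exon 1 and exon 2 amplified by real-time PCR with exon-specific primers, products run on 1% agarose gel; three repeats.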

A further data set has as its system Mus musculus. As to the kind of experiment: Toxicity in nude BALB/c mouse xenografted with human SiHa cells assessed as signs of pain at 5 to 20 mg/kg, ip administered every other day for 24 days. It is filed as organism-based. The conditions noted are these: in vivo, 576 h.
Data set [7] can be described thus: Cytotoxicity against mouse primary mesangial cells assessed as reduction in cell viability after 24 hrs by MTT assay. It is filed as cell-based. A digest of the protocol:
(§3)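 Cells seeded at 5.0×10^3 per well, exposed to compound for 24 h; MTT (2.5 mg/mL) added for 4 h, formazan dissolved in DMSO, OD read at 570 nm. Triplicate; IC50 from curves of mean OD against concentration.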
In general terms: Tetrazolium assays rely on reduction of a dye to a coloured formazan, in cell work by metabolically active cells.

Data set [8] is filed under the species Homo sapiens. As to the kind of experiment: Stabilization of c-Myc promoter G-quadruplex DNA in human CA46 cells assessed as effect on exon 2 transcriptional level at 1.25 to 5 uM after 6 hrs by RT-PCR analysis. It is filed as cell-based. The method in brief:
as §2

A short description of data set [9]: Binding affinity to up to 10 uM hybrid telomeric htg22 G-quadruplex DNA (unknown origin) at 1 uM after 1 min by fluorescence spectroscopic analysis. It is filed as ADME. A digest of the protocol: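 Oligonucleotide stock added stepwise to fixed-concentration compound in 10 mM Tris-HCl pH 7.2, 100 mM KCl; equilibrated ≥1 min after each addition, emission read with excitation at 350 nm. KD from fitting titration data to the Benesi–Hildebrand equation; 1:1 stoichiometry checked by Job plot.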

The nature of data set [10]: Binding affinity to 1 uM PDGFA promoter G-quadruplex DNA (unknown origin) at 1 uM after 1 min by fluorescence spectroscopic analysis. It is filed as ADME. The method in brief: as §1
A short description of data set [11]: Stabilization of c-Myc promoter pu22 G-quadruplex DNA (unknown origin) assessed as change in melting temperature at 15 uM by circular dichroism spectroscopic assay. A digest of the protocol: (§4)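 CD melting of 3 µM annealed G-quadruplex with or without 15 µM ligand in 10 mM Tris-HCl pH 7.2 with 2 mM KCl (50 mM KCl for htg22 and HRAS); read every 5 °C over 25–95 °C, heating 1 °C/min.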

For another data set, the system named is U2OS. As to the kind of experiment: Cytotoxicity against human U2OS cells assessed as reduction in cell viability after 24 hrs by MTT assay. It is filed as functional, cell-based. A digest of the protocol: as §3
Data set [12] can be described thus: Stabilization of HRAS G-quadruplex DNA in human SiHa cells assessed as effect on HRAS mRNA level at 1.25 to 5 uM fter 6 hrs by RT-PCR method. It is filed as ADME, cell-based. A digest of the protocol:
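SiHa cells (2.0×10^5 per well) treated 6 h; total RNA (2 µg) reverse-transcribed with oligo dT18 and M-MLV at 42 °C for 1 h, 85 °C for 5 min; PCR: 95 °C 5 min, then 30 cycles of 95 °C 30 s, 58 °C 30 s, 72 °C 40 s; products checked on agarose gel.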

Data set [13] relates to SiHa. The data set can be described thus: Induction of cell cycle arrest in human SiHa cells assessed as accumulation at G0/G1 phase up to 5 uM after 12 hrs by propidium iodide-staining based FACS analysis (reference value: 61%). It is filed as functional. A digest of the protocol: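 SiHa cells treated 12 h, fixed in 70% ethanol at 4 °C overnight, stained with 50 µg/mL PI plus 75 KU/mL RNase A in PBS for 30 min in the dark at room temperature; flow cytometry, 1.6×10^4 events per sample, cell cycle distribution analyzed.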

The nature of data set [14]: Stabilization of KRAS promoter G-quadruplex DNA (unknown origin) assessed as effect on melting temperature at 15 uM by circular dichroism spectroscopic assay. It is filed as ADME. A digest of the protocol:
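G-quadruplex at 3 µM, with or without 15 µM compound, in 10 mM Tris-HCl pH 7.2 containing 2 mM KCl; CD recorded every 5 °C from 25 to 95 °C at a heating rate of 1 °C/min.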

The nature of data set [15]: Stabilization of c-Kit1 promoter G-quadruplex DNA (unknown origin) assessed as effect on melting temperature at 15 uM by circular dichroism spectroscopic assay. It is filed as ADME. The method in brief:
as §4

For data set [16], the system named is BJ. As to the kind of experiment: Cytotoxicity against human BJ cells assessed as cell growth inhibition at 1.2 to 3 uM after 130 hrs by RTCA assay. It is filed as cell-based. The method in brief: (§5)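 Cells seeded at 2000 per well on impedance plates, settled 20 min at room temperature, profiled 24 h; medium then replaced with compound-containing medium and cells monitored to 130 h total. Cell index normalized to 1.0 at the time point just before compound addition.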

Data set [17] deals with SiHa. The data set can be described thus: Cytotoxicity against human SiHa cells assessed as cell growth inhibition at 1.2 to 3 uM after 130 hrs by RTCA assay. It is filed as functional, cell-based. A digest of the protocol: as §5

The source made the active and inactive calls. The calls are words filed in the database; no cut-off is given here.

`CCn1c2ccccc2c2cc(-c3nc(-c4ccc(N5CCN(C)CC5)cc4)c(-c4ccc(N5CCN(C)CC5)cc4)n3-c3ccc(OC)cc3)ccc21`: the result with SiHa [1] and in the data set filed under Homo sapiens [3] was Active. Moreover, the Activity result in [2] is “Not Active”; in the data set with BJ [5], “Non-Toxic”; in the data set listed under Homo sapiens [6] it was “Dose-dependent effect”; with Mus musculus, “Non-Toxic”; in [9], “Not Active”; in [10] it was “Not Active”. The Activity entry in data set [12] is on record as “Not Active”; with SiHa [13], 70%; in data set [14], “Not Active”; in data set [15], “Not Active”. In addition, in the data set with SiHa [4], the inhibition of tumour growth (TGI) stood at 57%. The IC50 came out at 15.6 µM in data set [7] and 6.8 µM with U2OS. Further, the result in the data set listed under Homo sapiens [8] was inactive. Further, the shift in melting temperature (ΔTm) in data set [11] came to 20 °C. Moreover, the “growth inhibition (GI)” value in the data set on BJ [16] was “Non-Toxic”. In addition, in the data set on SiHa [17], the “growth inhibition (GI)” value was “Active”.

A word on the TGI: it is the reduction of tumour growth relative to the control group. What is called IC50 is the concentration at which inhibition is half-maximal. As usually defined, the ΔTm is the change in melting temperature against a reference sample.
